Data taken from ChEMBL document CHEMBL4382197, “Discovery of QCA570 as an Exceptionally Potent and Efficacious Proteolysis Targeting Chimera (PROTAC) Degrader of the Bromodomain and Extra-Terminal (BET) Proteins Capable of Inducing Complete and Durable Tumor Regression” (J Med Chem, 2018).
Calls of active or inactive are those of the source. The calls are words filed in the database; no cut-off is given here.

Tests used:
[1] = biological target: Bromodomain-containing protein 4 (Homo sapiens, UniProt O60885)
[2] = biological target: T1, Protein cereblon/Bromodomain-containing protein 4/Cullin-4A (Homo sapiens) (UniProt O60885+Q96SW2+Q13619); experiment: Protac activity at cereblon/cullin 4A/BRD4 in human RS4:11 cells assessed as BRD4 degradation at 0.1 nM after 3 hrs by Western blot analysis; format: cell-based
[3] = system: RS4-11; experiment: Growth inhibition of human RS4:11 cells after 96 hrs by CCK8 assay; format: functional, cell-based; conditions: RS4-11, 96 h
[4] = biological target: T2, Protein cereblon/Bromodomain-containing protein 3/Cullin-4A (Homo sapiens) (UniProt Q15059+Q96SW2+Q13619); experiment: Protac activity at cereblon/cullin 4A/BRD3 in human RS4:11 cells in assessed as BRD3 degradation at 0.1 nM after 3 hrs by Western blot analysis; format: cell-based
T2 sequence (Q13619 whole entry, looked up): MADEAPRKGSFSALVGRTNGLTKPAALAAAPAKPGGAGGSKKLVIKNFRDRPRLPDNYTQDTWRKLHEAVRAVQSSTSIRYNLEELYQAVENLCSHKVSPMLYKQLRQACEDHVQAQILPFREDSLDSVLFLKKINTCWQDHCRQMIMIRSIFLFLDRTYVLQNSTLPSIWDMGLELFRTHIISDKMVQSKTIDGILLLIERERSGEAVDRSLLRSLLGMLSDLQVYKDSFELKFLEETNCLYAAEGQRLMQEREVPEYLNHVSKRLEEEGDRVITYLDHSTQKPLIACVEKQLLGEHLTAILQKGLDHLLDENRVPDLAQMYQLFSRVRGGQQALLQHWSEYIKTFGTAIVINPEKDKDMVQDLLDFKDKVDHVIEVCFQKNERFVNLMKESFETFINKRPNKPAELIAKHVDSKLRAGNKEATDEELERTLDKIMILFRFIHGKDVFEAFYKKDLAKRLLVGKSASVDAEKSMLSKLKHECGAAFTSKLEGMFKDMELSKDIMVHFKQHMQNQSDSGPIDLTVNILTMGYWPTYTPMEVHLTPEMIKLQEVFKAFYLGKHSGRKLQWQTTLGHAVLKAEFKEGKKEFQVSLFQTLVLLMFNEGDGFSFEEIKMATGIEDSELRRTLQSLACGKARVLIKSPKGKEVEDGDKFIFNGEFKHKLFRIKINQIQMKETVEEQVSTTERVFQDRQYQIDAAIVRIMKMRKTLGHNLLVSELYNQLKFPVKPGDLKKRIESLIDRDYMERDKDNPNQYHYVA
T2 sequence (Q15059 whole entry, looked up): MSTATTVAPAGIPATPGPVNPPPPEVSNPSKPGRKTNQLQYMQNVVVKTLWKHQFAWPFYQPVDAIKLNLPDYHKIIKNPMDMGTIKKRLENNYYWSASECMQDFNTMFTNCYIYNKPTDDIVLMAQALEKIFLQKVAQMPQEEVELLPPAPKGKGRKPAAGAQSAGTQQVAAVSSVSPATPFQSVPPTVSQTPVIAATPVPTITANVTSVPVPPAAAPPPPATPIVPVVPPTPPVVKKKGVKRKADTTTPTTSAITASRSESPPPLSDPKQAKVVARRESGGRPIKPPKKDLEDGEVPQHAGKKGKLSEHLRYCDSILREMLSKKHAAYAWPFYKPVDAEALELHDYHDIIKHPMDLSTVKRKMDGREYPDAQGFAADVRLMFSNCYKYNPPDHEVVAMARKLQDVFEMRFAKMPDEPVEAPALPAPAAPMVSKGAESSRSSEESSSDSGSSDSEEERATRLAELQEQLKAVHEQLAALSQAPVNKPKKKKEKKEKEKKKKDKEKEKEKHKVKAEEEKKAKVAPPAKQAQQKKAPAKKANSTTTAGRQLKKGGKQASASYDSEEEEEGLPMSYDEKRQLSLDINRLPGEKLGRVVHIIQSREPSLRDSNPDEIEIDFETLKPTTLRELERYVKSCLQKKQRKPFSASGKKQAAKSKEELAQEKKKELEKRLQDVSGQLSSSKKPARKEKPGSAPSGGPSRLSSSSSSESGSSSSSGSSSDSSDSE
T2 sequence (Q96SW2 whole entry, looked up): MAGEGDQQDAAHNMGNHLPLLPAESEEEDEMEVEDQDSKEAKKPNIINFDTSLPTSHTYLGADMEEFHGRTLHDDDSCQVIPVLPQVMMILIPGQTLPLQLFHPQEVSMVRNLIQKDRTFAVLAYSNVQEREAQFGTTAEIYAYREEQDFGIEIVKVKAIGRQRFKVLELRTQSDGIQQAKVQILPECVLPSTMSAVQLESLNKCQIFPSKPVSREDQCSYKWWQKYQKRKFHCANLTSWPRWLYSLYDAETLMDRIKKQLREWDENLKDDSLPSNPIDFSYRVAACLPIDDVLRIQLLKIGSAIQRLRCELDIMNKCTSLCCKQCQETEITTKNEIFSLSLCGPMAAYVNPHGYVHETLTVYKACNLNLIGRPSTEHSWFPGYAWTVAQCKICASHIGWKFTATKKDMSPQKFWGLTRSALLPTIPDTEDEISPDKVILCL

[5] = biological target: T3, Protein cereblon/Bromodomain-containing protein 2/Cullin-4A (Homo sapiens) (UniProt P25440+Q96SW2+Q13619); experiment: Protac activity at cereblon/cullin 4A/BRD2 in human RS4:11 cells assessed as BRD2 degradation at 0.1 nM after 3 hrs by Western blot analysis; format: cell-based
T3 sequence (P25440 whole entry, looked up): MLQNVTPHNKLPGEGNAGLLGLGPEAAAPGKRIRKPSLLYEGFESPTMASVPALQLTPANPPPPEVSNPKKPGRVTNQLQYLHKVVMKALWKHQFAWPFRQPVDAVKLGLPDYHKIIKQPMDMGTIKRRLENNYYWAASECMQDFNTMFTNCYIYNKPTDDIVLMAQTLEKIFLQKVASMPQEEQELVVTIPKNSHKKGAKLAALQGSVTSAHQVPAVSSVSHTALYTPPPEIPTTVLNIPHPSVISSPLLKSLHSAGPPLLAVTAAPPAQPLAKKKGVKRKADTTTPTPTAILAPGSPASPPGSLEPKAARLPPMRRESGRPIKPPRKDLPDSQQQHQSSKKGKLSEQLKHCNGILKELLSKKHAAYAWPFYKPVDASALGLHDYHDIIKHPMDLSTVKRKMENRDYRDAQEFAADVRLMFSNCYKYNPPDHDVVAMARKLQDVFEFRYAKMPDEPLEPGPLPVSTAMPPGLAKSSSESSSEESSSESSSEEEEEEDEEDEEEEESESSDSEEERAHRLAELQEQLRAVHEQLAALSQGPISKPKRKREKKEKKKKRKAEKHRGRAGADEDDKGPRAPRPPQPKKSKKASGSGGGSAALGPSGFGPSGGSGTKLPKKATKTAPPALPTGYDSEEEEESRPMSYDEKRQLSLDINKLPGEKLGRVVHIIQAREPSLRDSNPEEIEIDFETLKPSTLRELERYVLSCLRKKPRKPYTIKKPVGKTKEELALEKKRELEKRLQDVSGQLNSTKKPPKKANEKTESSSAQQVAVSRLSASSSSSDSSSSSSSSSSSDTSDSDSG
T3 sequence (Q13619 whole entry, looked up): as the sequence (Q13619 whole entry, looked up) above
T3 sequence (Q96SW2 whole entry, looked up): as the sequence (Q96SW2 whole entry, looked up) above

[6] = system: RS4-11; experiment: Induction of apoptosis in human RS4:11 cells assessed as PARP cleavage at 0.1 to 10 nM after 24 hrs by Western blot analysis; format: functional, cell-based
Summary of the method: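 Cells (1.5–2×10^6/well) were treated for 24 h, washed in cold PBS and lysed in RIPA with protease inhibitors. 20 µg lysate was run on 4–20% or 4–12% gels and transferred to PVDF. Blots were probed for cleaved PARP and cleaved caspase 3, with GAPDH as loading control. Detection by ECL.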

[7] = system: MV4-11; experiment: Growth inhibition of human MV4-11 cells after 96 hrs by CCK8 assay; format: functional, cell-based; conditions: MV4-11, 96 h
[8] = system: MOLM-13; experiment: Growth inhibition of human MOLM13 cells after 96 hrs by CCK8 assay; format: functional, cell-based; conditions: MOLM-13, 96 h
[9] = biological target: T1, Protein cereblon/Bromodomain-containing protein 4/Cullin-4A (Homo sapiens); experiment: Protac activity at cereblon/cullin 4A/BRD4 in human RS4:11 cells assessed as BRD4 degradation by Western blot analysis; format: cell-based
[10] = biological target: T3, Protein cereblon/Bromodomain-containing protein 2/Cullin-4A (Homo sapiens); experiment: Protac activity at cereblon/cullin 4A/BRD2 in human RS4:11 cells assessed as BRD2 degradation by Western blot analysis; format: cell-based
[11] = biological target: T2, Protein cereblon/Bromodomain-containing protein 3/Cullin-4A (Homo sapiens); experiment: Protac activity at cereblon/cullin 4A/BRD3 in human RS4:11 cells in assessed as BRD3 degradation by Western blot analysis; format: cell-based
[12] = biological target: Protein cereblon/Bromodomain-containing protein 4/Bromodomain-containing protein 3/Bromodomain-containing protein 2 (Homo sapiens) (UniProt P25440+O60885+Q15059+Q96SW2); experiment: Protac activity at cereblon/cullin 4A/BET in human RS4:11 cells assessed as reduction in c-myc protein levels at 0.1 nM after 3 hrs by Western blot analysis; format: cell-based
Sequence of Protein cereblon/Bromodomain-containing protein 4/Bromodomain-containing protein 3/Bromodomain-containing protein 2 (Homo sapiens) (P25440 whole entry, looked up, other chains not shown): as the sequence (P25440 whole entry, looked up) above
Sequence of Protein cereblon/Bromodomain-containing protein 4/Bromodomain-containing protein 3/Bromodomain-containing protein 2 (Homo sapiens) (Q15059 whole entry, looked up, other chains not shown): as the sequence (Q15059 whole entry, looked up) above
Sequence of Protein cereblon/Bromodomain-containing protein 4/Bromodomain-containing protein 3/Bromodomain-containing protein 2 (Homo sapiens) (Q96SW2 whole entry, looked up, other chains not shown): as the sequence (Q96SW2 whole entry, looked up) above

[13] = biological target: T2, Protein cereblon/Bromodomain-containing protein 3/Cullin-4A (Homo sapiens); experiment: Protac activity at cereblon/cullin 4A/BRD3 in human RS4:11 cells assessed as BRD3 degradation at 1 to 10 uM after 3 to 24 hrs by Western blot analysis; format: cell-based
Summary of the method: (§1)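 Cells are used within two months of thawing. […] 1.5–2×10^6 cells/well are treated for 3 h or 24 h, then lysed in RIPA with protease inhibitors. 20 µg lysate is blotted to PVDF and probed with rabbit polyclonal anti-BRD2 or anti-BRD3. GAPDH is the loading control, detected by ECL.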

[14] = system: RS4-11; experiment: Induction of apoptosis in human RS4:11 cells assessed as PARP cleavage at 10 uM after 24 hrs by Western blot analysis; format: functional, cell-based
[15] = biological target: T2, Protein cereblon/Bromodomain-containing protein 3/Cullin-4A (Homo sapiens); experiment: Protac activity at cereblon/cullin 4A/BRD3 in human MV4-11 cells assessed as BRD3 degradation at 1 to 10 uM after 3 to 24 hrs by Western blot analysis; format: cell-based
Summary of the method: as §1

[16] = biological target: T1, Protein cereblon/Bromodomain-containing protein 4/Cullin-4A (Homo sapiens); experiment: Protac activity at cereblon/cullin 4A/BRD4 in human RS4:11 cells assessed as BRD4 degradation at 0.1 to 1 uM after 3 to 24 hrs by Western blot analysis; format: cell-based
[17] = biological target: T3, Protein cereblon/Bromodomain-containing protein 2/Cullin-4A (Homo sapiens); experiment: Protac activity at cereblon/cullin 4A/BRD2 in human RS4:11 cells assessed as induction of BRD2 degradation at 0.1 to 1 uM after 3 to 24 hrs by Western blot analysis; format: cell-based
[18] = biological target: T2, Protein cereblon/Bromodomain-containing protein 3/Cullin-4A (Homo sapiens); experiment: Protac activity at cereblon/cullin 4A/BRD3 in human RS4:11 cells in assessed as BRD3 degradation at 0.1 to 1 uM after 3 to 24 hrs by Western blot analysis; format: cell-based

SMILES	IC50 [3]	IC50 [7]	IC50 [8]	further results
Cc1sc2c(c1C)COCc1nnc(C)n1-2				IC50 [1]: 4400 nM; Ki [1]: 1500 nM
Cc1nnc2n1-c1sc(C#N)c(Cc3ccccc3)c1COC2				IC50 [1]: 720 nM; Ki [1]: 250 nM
Cc1nnc2n1Cc1sc(C#Cc3cnn(CCCNc4cccc5c4C(=O)N(C4CCC(=O)NC4=O)C5=O)c3)c(Cc3ccccc3)c1OC2 (centres undefined)	0.038 nM	0.138 nM	0.56 nM	Activity [2]: Active; Activity [4]: Active; Activity [5]: Active; Activity [6]: Active
Cc1nnc2n1-c1scc(Cc3ccccc3)c1COC2				IC50 [1]: 2300 nM; Ki [1]: 820 nM
Cc1nnc2n1Cc1sc(C#Cc3cnn(COc4cccc5c4C(=O)N(C4CCC(=O)NC4=O)C5=O)c3)c(Cc3ccccc3)c1OC2 (centres undefined)	20.8 nM	19.7 nM	311 nM	Activity [9]: Dose-dependent effect; Activity [10]: Dose-dependent effect; Activity [11]: Dose-dependent effect
Cc1nnc2n1Cc1sc(C#Cc3cnn(CCCCNc4cccc5c4CN(C4CCC(=O)NC4=O)C5=O)c3)c(Cc3ccccc3)c1OC2 (centres undefined)	0.0012 nM		0.18 nM	
Cc1nnc2n1-c1sc(C3CCOCC3)c(Cc3ccccc3)c1COC2				IC50 [1]: 8100 nM; Ki [1]: 2800 nM
Cc1nnc2n1Cc1sc(C#Cc3cnn(CCCCNc4cccc5c4C(=O)N(C4CCC(=O)NC4=O)C5=O)c3)c(Cc3ccccc3)c1OC2 (centres undefined)	0.02 nM	0.0654 nM	0.19 nM	Activity [2]: Active; Activity [4]: Active; Activity [5]: Active; Activity [6]: Active; Activity [12]: Active
Cc1nnc2n1-c1sc(C#Cc3cnn(C)c3)c(Cc3ccccc3)c1COC2				Activity [13]: Active; Activity [14]: Active; Activity [15]: inactive
Cc1nnc2n1Cc1sc(C#Cc3cnn(-c4cccc5c4C(=O)N(C4CCC(=O)NC4=O)C5=O)c3)c(Cc3ccccc3)c1OC2 (centres undefined)	> 1000 nM	> 1000 nM	> 1000 nM	Activity [16]: inactive; Activity [17]: inactive; Activity [18]: inactive
Cc1nnc2n1Cc1sc(C#Cc3cnn(CCCCCc4cccc5c4CN(C4CCC(=O)NC4=O)C5=O)c3)c(Cc3ccccc3)c1OC2 (centres undefined)	0.081 nM	0.14 nM	0.53 nM	
Cc1nnc2n1Cc1sc(C#Cc3cnn(CCCCCNc4cccc5c4C(=O)N(C4CCC(=O)NC4=O)C5=O)c3)c(Cc3ccccc3)c1OC2 (centres undefined)	0.02 nM	0.092 nM	0.19 nM	Activity [2]: Active; Activity [4]: Active; Activity [5]: Active; Activity [6]: Active; Activity [12]: Active
Cc1nnc2n1Cc1sc(C#Cc3cnn(CCNc4cccc5c4C(=O)N(C4CCC(=O)NC4=O)C5=O)c3)c(Cc3ccccc3)c1OC2 (centres undefined)	0.379 nM	0.47 nM	2.23 nM	Activity [6]: Active
Cc1nnc2n1Cc1sc(C#Cc3cnn(CCCC#Cc4cccc5c4C(=O)N(C4CCC(=O)NC4=O)C5=O)c3)c(Cc3ccccc3)c1OC2 (centres undefined)	0.39 nM	0.72 nM	1.6 nM	
Cc1nnc2n1Cc1sc(C#Cc3cnn(CCCC#Cc4cccc5c4CN(C4CCC(=O)N(C)C4=O)C5=O)c3)c(Cc3ccccc3)c1OC2 (centres undefined)	43.7 nM	25.8 nM	183 nM	
Cc1nnc2n1Cc1sc(C#Cc3cnn(CCCNc4cccc5c4CN(C4CCC(=O)NC4=O)C5=O)c3)c(Cc3ccccc3)c1OC2 (centres undefined)	0.025 nM	0.035 nM	0.51 nM	
